Results gathered from unrelated publications.
Each line is one published result; the experiments were not run side by side.
Cell line: NCI-H1975
Observed: cell growth or viability

Structure (SMILES)	test	setting	endpoint	value
N[C@@H](CO)C(=O)Nc1ccccc1/N=c1\cc(-c2ccc3c(c2)OCO3)oc2ccccc12	CCK-8	1 µM	inhibition	-1.95%
CCCn1cnc2ccc(-c3ccc(NC(=O)CC4CC4)nc3)cc2c1=O	CCK-8	72 h	IC50	3.48 µM
COc1ccc(NC(=O)Nc2nc3cc(-c4ccc5ncn(CCN(C)C)c(=O)c5c4)ccc3s2)cc1	MTT	72 h	IC50	> 20 µM
C#Cc1cccc(Nc2ncnc3cc(OCCOC)c(OCCOC)cc23)c1	MTT	72 h	IC50	5.72 µM
Cc1ccc(NC(=O)Nc2nc3cc(-c4ccc5ncn(Cc6ccccc6)c(=O)c5c4)ccc3s2)cc1	MTT	72 h	IC50	> 20 µM
CCCCC(=O)Nc1ccc(-c2ccc3ncn(CC4CCC4)c(=O)c3c2)cn1	CCK-8	72 h	IC50	1.4 µM
CC(C)(C)[C@H](N)C(=O)Nc1ccccc1/N=c1\cc(-c2ccc3c(c2)OCCO3)oc2cc(F)ccc12	CCK-8	1 µM	inhibition	-7.44%
CCCn1cnc2ccc(-c3ccc(NC(=O)c4ccccc4)nc3)cc2c1=O	CCK-8	72 h	IC50	0.095 µM
COc1ccc2/c(=N/c3ccccc3NC(=O)[C@H](C)N)cc(-c3ccc4c(c3)OCCO4)oc2c1	CCK-8	1 µM	inhibition	5.17%
COc1cccc(NC(=O)Nc2nc3cc(-c4ccc5ncn(CCN(C)C)c(=O)c5c4)ccc3s2)c1	MTT	72 h	IC50	> 20 µM
